Experimental data pooled from the literature.
Each line is one published result; the experiments were not run side by side.
Target: Tyrosine-protein kinase Fer (FER, Homo sapiens, UniProt P16591)

| SMILES | effect on | method | tested at | remaining binding [%] |
| --- | --- | --- | --- | --- |
| F[C@@H]1CCN(c2nccc(-c3cnn4ncccc34)n2)C1 | binding | – | 1 µM | 81 |
| Cc1c(C(=O)O)cc(-c2ccc(C3CCNCC3)cc2)c2ccc(-c3ccc(C(F)(F)F)cc3)cc12 | binding | competition with immobilised ligand | 1 µM | 100 |
| O=C(NCCCN1CCOCC1)c1ccc(Nc2nccc(-c3cc4ccccc4s3)n2)cc1 | binding | competition with immobilised ligand | 1 µM | 100 |
| C[C@@H]1CCN(c2nccc(-c3cnn4ncccc34)n2)C1 | binding | – | 1 µM | 100 |
| CNC(=O)[C@@H]1CC[C@@H](n2c(-c3ccc4cnccc4c3)nc3ccc(C(=O)NCc4cccc(C(N)=O)c4)cc32)C1 | binding | competition with immobilised ligand | 1 µM | 100 |
| O=C(c1ccc(Nc2ncc(Cl)c(-c3ccc(Cl)s3)n2)cc1)N1CCC(N2CCCC2)CC1 | binding | competition with immobilised ligand | 1 µM | 81 |
| COc1ncc2cc3ccccc3nc2c1C#N | cell-free assay | competition with immobilised ligand | 5 µM | 100 |
| C[C@@]1(Cc2ccc(C#N)cc2)C(=O)N(c2cc(Cl)cc(Cl)c2)c2ncc(C(=O)NC3(c4nc(C5CCC5)no4)CC3)n21 | cell-free assay | competition with immobilised ligand | 1 µM | 100 |
| CN(C)c1ncc(F)c(-c2cnn3ncccc23)n1 | binding | – | 1 µM | 82 |
| O=C(c1ccc(Nc2ncc(Cl)c(-c3cc4ccccc4s3)n2)cc1)N1CCC(N2CCCC2)CC1 | binding | competition with immobilised ligand | 1 µM | 76 |
| CCC(=O)N[C@@H]1CC[C@H](C(=O)N(C)c2ccc(-c3nc4ccccc4o3)cc2)C1 | cell-free assay | competition with immobilised ligand | 1 µM | 99 |
| COc1cnc(Nc2cccc(S(N)(=O)=O)c2)nc1N1CCN(c2ccccc2)C(=O)C1 | binding | competition with immobilised ligand | 1 µM | 100 |
| Nc1ncc2c(n1)-c1c([nH]c3ccc(C#CC4CC4)cc13)CCCC2 | binding | competition with immobilised ligand | 1 µM | 100 |
| CS(=O)(=O)N1CCCC(NC(=O)[C@H](CCC2CCCCC2)NC(=O)c2ccc(CNC(=O)c3cnc4ccccn34)cc2)C1 (stereo partly drawn) | cell-free assay | competition with immobilised ligand | 0.1 µM | 99 |
| FC(F)(F)Oc1cccc(-c2cnc3ccc(-c4ccncc4)nn23)c1 | cell-free assay | competition with immobilised ligand | 5 µM | 90 |
| CN(CCCC(F)(F)F)c1nccc(-c2cnn3ncccc23)n1 | binding | – | 1 µM | 65 |
| O=C(NCC1CCOCC1)c1n[nH]cc1NC(=O)c1c(F)cccc1F | binding | competition with immobilised ligand | 1 µM | 100 |
| O=C(NC[C@@H]1[C@H]2CN(C(=O)OCc3cc(C(F)(F)F)cc(C(F)(F)F)c3)C[C@@H]12)c1ccc2[nH]nnc2c1 | cell-free assay | competition with immobilised ligand | 1 µM | 97 |
| CN(C)c1nccc(-c2cnn3ncccc23)n1 | binding | – | 1 µM | 97 |
| CC(=O)c1c(NS(C)(=O)=O)c2cc(-c3ccc(Cl)cc3)c(-c3ccc(Cl)cc3Cl)nc2n(C)c1=O | cell-free assay | competition with immobilised ligand | 1 µM | 100 |
| COc1ccnn2ncc(-c3ccnc(N(C)C)n3)c12 | binding | – | 1 µM | 100 |
